Measured values as given in ChEMBL document CHEMBL2396581, “20(S)-Protopanaxadiol (PPD) analogues chemosensitize multidrug-resistant cancer cells to clinical anticancer drugs” (Bioorg Med Chem, 2013).

Tests used:
Type in all cases: cell-based
[1] = biological target: T1, ATP-dependent translocase ABCB1 (Homo sapiens, UniProt P08183); assay: Inhibition of p-gp in human KB/VCR cells assessed as potentiation of 1 uM docetaxel-induced cytotoxicity at 5 uM after 72 hrs by MTT assay
Outline: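 KBvcr cells seeded at 5 × 10^3 per well were cotreated with 5 μM compound and 1 μM docetaxel for 72 h. Survival (%) was read by MTT and compared with wells without docetaxel.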

[2] = Cytotoxicity against human KB/VCR cells assessed as cell viability at 5 uM after 72 hrs by MTT assay
Outline: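 KB/VCR cells in DMEM with 10% FBS and penicillin/streptomycin, 37 °C, 5% CO2. Cells were allowed to attach for 12 h, then exposed to compound for 72 h. MTT was added for 4 h and formazan read at 490 nm.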

[3] = biological target: T1, ATP-dependent translocase ABCB1; assay: Inhibition of p-gp in human KB/VCR cells assessed as intracellular accumulation of adriamycin at 5 uM after 3 hrs by fluorescence assay relative to control
Outline: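 KBvcr cells plated at 1 × 10^5 per well were given ADM (final 10 μM) with 5 μM compound for 3 h. After ice-cold PBS wash and lysis in 1% SDS, intrinsic ADM fluorescence (ex 485/em 590 nm) was read. Results are expressed as a ratio to the ADM-only control, mean ± SD, n = 3.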

[4] = biological target: T1, ATP-dependent translocase ABCB1; assay: Inhibition of p-gp in human KB/VCR cells assessed as potentiation of adriamycin-induced cytotoxicity at 5 uM after 72 hrs by MTT assay
[5] = biological target: T1, ATP-dependent translocase ABCB1; assay: Inhibition of p-gp in human KB/VCR cells assessed as potentiation of vincristine-induced cytotoxicity at 5 uM after 72 hrs by MTT assay
[6] = biological target: T1, ATP-dependent translocase ABCB1; assay: Inhibition of p-gp in human KB/VCR cells assessed as potentiation of adriamycin-induced cytotoxicity at 5 uM after 72 hrs by MTT assay relative to verapamil
[7] = biological target: T1, ATP-dependent translocase ABCB1; assay: Inhibition of p-gp in human KB/VCR cells assessed as intracellular accumulation of rhodamine123 at 0.5 uM after 2 hrs by microplate fluorometric analysis
Outline: (§1)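 KBvcr cells plated at 1 × 10^5 per well were pretreated with graded compound concentrations, then given Rhodamine123 10 μM for 2 h at 37 °C. Cells were washed with ice-cold PBS and lysed in 1% SDS. Fluorescence (ex 494/em 517 nm) was read on a microplate fluorometer and compared with untreated cells. Three independent experiments.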

[8] = biological target: T1, ATP-dependent translocase ABCB1; assay: Inhibition of p-gp in human KB/VCR cells assessed as potentiation of vincristine-induced cytotoxicity at 5 uM after 72 hrs by MTT assay relative to verapamil
[9] = biological target: T1, ATP-dependent translocase ABCB1; assay: Inhibition of p-gp in human KB/VCR cells assessed as potentiation of 100 nM docetaxel-induced cytotoxicity after 72 hrs by MTT assay
Outline: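 KBvcr cells cultured 72 h with fixed 100 nM docetaxel and graded modulator concentrations. Viability read by MTT, formazan at 490 nm. EC50 calculated from dose–response. Mean SD of three independent experiments.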

[10] = biological target: T1, ATP-dependent translocase ABCB1; assay: Inhibition of p-gp in human KB/VCR cells assessed as intracellular accumulation of rhodamine123 at 3 uM after 2 hrs by microplate fluorometric analysis; outline: as §1
[11] = biological target: T1, ATP-dependent translocase ABCB1; assay: Inhibition of p-gp in human KB/VCR cells assessed as intracellular accumulation of rhodamine123 at 2 uM after 2 hrs by microplate fluorometric analysis; outline: as §1
[12] = biological target: T1, ATP-dependent translocase ABCB1; assay: Inhibition of p-gp in human KB/VCR cells assessed as potentiation of 1 uM docetaxel-induced cytotoxicity at 5 uM after 72 hrs by MTT assay relative to verapamil
[13] = biological target: T1, ATP-dependent translocase ABCB1; assay: Inhibition of p-gp in human KB/VCR cells assessed as intracellular accumulation of rhodamine123 after 2 hrs by microplate fluorometric analysis
Outline: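 KBvcr cells plated at 1 × 10^5 per well and incubated 2 h at 37 °C in CO2 incubator with 10 μM Rhodamine123, with or without test compounds. Cells washed with ice-cold PBS, then lysed in 1% SDS/PBS. Fluorescence read at ex 494/em 517 nm. Accumulation ratio taken relative to untreated cells. Mean SD of three independent experiments.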

[14] = biological target: T1, ATP-dependent translocase ABCB1; assay: Inhibition of p-gp in human KB/VCR cells assessed as intracellular accumulation of rhodamine123 at 1 uM after 2 hrs by microplate fluorometric analysis; outline: as §1

T1 sequence (P08183 whole entry): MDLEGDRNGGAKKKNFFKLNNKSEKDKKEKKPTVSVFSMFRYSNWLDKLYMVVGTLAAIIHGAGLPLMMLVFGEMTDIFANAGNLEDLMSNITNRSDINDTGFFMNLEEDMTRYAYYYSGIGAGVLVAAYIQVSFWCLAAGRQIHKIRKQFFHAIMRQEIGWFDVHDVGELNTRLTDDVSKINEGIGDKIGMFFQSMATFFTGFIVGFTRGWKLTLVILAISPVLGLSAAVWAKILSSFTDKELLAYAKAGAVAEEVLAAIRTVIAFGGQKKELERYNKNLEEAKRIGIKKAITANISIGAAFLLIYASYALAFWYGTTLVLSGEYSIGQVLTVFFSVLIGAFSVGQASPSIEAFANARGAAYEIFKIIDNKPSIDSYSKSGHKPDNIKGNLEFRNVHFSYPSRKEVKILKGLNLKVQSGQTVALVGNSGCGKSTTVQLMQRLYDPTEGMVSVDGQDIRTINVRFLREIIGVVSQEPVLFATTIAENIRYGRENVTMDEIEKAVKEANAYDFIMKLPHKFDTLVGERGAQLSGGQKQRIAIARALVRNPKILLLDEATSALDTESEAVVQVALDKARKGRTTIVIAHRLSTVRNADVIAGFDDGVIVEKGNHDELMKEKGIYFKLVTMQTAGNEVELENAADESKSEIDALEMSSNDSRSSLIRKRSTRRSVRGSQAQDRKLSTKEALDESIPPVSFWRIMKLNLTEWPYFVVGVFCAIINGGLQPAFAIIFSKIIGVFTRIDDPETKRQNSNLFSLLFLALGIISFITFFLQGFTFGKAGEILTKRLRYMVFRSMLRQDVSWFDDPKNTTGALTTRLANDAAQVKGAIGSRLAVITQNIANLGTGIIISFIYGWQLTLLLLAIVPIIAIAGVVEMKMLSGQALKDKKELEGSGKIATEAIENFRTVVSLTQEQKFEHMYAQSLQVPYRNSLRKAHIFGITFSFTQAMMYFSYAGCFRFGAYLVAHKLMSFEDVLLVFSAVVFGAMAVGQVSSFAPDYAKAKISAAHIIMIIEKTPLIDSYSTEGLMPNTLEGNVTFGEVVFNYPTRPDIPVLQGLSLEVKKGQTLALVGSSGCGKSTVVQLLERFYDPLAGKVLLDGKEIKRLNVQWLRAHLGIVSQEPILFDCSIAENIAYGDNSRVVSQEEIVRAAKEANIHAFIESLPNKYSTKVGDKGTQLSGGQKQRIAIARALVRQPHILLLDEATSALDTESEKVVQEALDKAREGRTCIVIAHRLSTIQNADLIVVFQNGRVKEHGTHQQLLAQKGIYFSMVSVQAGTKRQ

CC1(C)[C@@H](O)CC[C@]2(C)[C@H]3C[C@@H](O)[C@@H]4[C@@H]([C@@](C)(O)CCCNCCc5ccc6c(c5)OCO6)CC[C@@]4(C)[C@]3(C)CC[C@@H]12
inhibition (INH) [1]: Active

CC1(C)[C@@H](O)CC[C@]2(C)[C@H]3C[C@@H](O)[C@@H]4[C@@H]([C@@](C)(O)CCCNCCCc5ccccc5)CC[C@@]4(C)[C@]3(C)CC[C@@H]12
Activity [2]: Toxic
fold change (FC) [3]: 1.3
inhibition (INH) [1]: Active

CC1(C)[C@@H](O)CC[C@]2(C)[C@H]3C[C@@H](O)[C@@H]4[C@@H]([C@@](C)(O)CCCNCc5ccccn5)CC[C@@]4(C)[C@]3(C)CC[C@@H]12
inhibition (INH) [1]: Active

CC1(C)[C@@H](O)CC[C@]2(C)[C@H]3C[C@@H](O)[C@@H]4[C@@H]([C@@](C)(O)CCCNCc5cccnc5)CC[C@@]4(C)[C@]3(C)CC[C@@H]12
inhibition (INH) [4]: Active
inhibition (INH) [5]: Active
fold change (FC) [3]: 1.3
inhibition (INH) [1]: Active

CC1(C)[C@@H](O)CC[C@]2(C)[C@H]3C[C@@H](O)[C@@H]4[C@@H]([C@@](C)(O)CCCNCc5ccncc5)CC[C@@]4(C)[C@]3(C)CC[C@@H]12
inhibition (INH) [1]: Active

COc1ccc(NCCC[C@](C)(O)[C@H]2CC[C@]3(C)[C@@H]2[C@H](O)C[C@@H]2[C@@]4(C)CC[C@H](O)C(C)(C)[C@@H]4CC[C@]23C)cc1
inhibition (INH) [1]: Not Active

CC1(C)[C@@H](O)CC[C@]2(C)[C@H]3C[C@@H](O)[C@@H]4[C@@H]([C@@](C)(O)CCCNCc5ccccc5)CC[C@@]4(C)[C@]3(C)CC[C@@H]12
fold change (FC) [6]: 1.3
RFU [7]: 39800
fold change (FC) [8]: 1.3
inhibition (INH) [9]: Dose-dependent effect
RFU [10]: 95300
RFU [11]: 57000
fold change (FC) [12]: 1.5
inhibition (INH) [13]: Dose-dependent effect
fold change (FC) [3]: 1.3
inhibition (INH) [1]: Active

C[C@H](NCCC[C@](C)(O)[C@H]1CC[C@]2(C)[C@@H]1[C@H](O)C[C@@H]1[C@@]3(C)CC[C@H](O)C(C)(C)[C@@H]3CC[C@]12C)c1ccccc1
Activity [2]: Toxic
inhibition (INH) [1]: Active

COc1ccc(CNCCC[C@](C)(O)[C@H]2CC[C@]3(C)[C@@H]2[C@H](O)C[C@@H]2[C@@]4(C)CC[C@H](O)C(C)(C)[C@@H]4CC[C@]23C)cc1
inhibition (INH) [1]: Active

CC1(C)[C@@H](O)CC[C@]2(C)[C@H]3C[C@@H](O)[C@@H]4[C@@H]([C@@](C)(O)CCCNCc5ccc(F)cc5)CC[C@@]4(C)[C@]3(C)CC[C@@H]12
Activity [2]: Toxic
inhibition (INH) [1]: Active

CC1(C)[C@@H](O)CC[C@]2(C)[C@H]3C[C@@H](O)[C@@H]4[C@@H]([C@@](C)(O)CCCNCc5ccc(Cl)cc5)CC[C@@]4(C)[C@]3(C)CC[C@@H]12
Activity [2]: Toxic
inhibition (INH) [1]: Active

COc1ccc(CNCCC[C@](C)(O)[C@H]2CC[C@]3(C)[C@@H]2[C@H](O)C[C@@H]2[C@@]4(C)CC[C@H](O)C(C)(C)[C@@H]4CC[C@]23C)cc1OC
inhibition (INH) [1]: Active

CC1(C)[C@@H](O)CC[C@]2(C)[C@H]3C[C@@H](O)[C@@H]4[C@@H]([C@@](C)(O)CCCNCCc5ccccc5)CC[C@@]4(C)[C@]3(C)CC[C@@H]12
fold change (FC) [6]: 1.4
RFU [7]: 43200
fold change (FC) [8]: 1.8
inhibition (INH) [9]: Dose-dependent effect
RFU [10]: 105300
RFU [11]: 63700
fold change (FC) [12]: 2.6
inhibition (INH) [13]: Dose-dependent effect
fold change (FC) [3]: 1.3
inhibition (INH) [1]: Active
RFU [14]: 48700

CC1(C)[C@@H](O)CC[C@]2(C)[C@H]3C[C@@H](O)[C@@H]4[C@@H]([C@@](C)(O)CCCNCCc5ccc(Cl)cc5)CC[C@@]4(C)[C@]3(C)CC[C@@H]12
Activity [2]: Toxic
fold change (FC) [3]: 1.3
inhibition (INH) [1]: Active

CC1(C)[C@@H](O)CC[C@]2(C)[C@H]3C[C@@H](O)[C@@H]4[C@@H]([C@@](C)(O)CCCNCCc5ccc([N+](=O)[O-])cc5)CC[C@@]4(C)[C@]3(C)CC[C@@H]12
Activity [2]: Toxic
fold change (FC) [3]: 1.3
inhibition (INH) [1]: Active

COc1ccc(CCNCCC[C@](C)(O)[C@H]2CC[C@]3(C)[C@@H]2[C@H](O)C[C@@H]2[C@@]4(C)CC[C@H](O)C(C)(C)[C@@H]4CC[C@]23C)cc1OC
inhibition (INH) [4]: Active
inhibition (INH) [5]: Active
fold change (FC) [3]: 1.3
inhibition (INH) [1]: Active

CNCCC[C@](C)(O)[C@H]1CC[C@]2(C)[C@@H]1[C@H](O)C[C@@H]1[C@@]3(C)CC[C@H](O)C(C)(C)[C@@H]3CC[C@]12C
inhibition (INH) [1]: Not Active

CCNCCC[C@](C)(O)[C@H]1CC[C@]2(C)[C@@H]1[C@H](O)C[C@@H]1[C@@]3(C)CC[C@H](O)C(C)(C)[C@@H]3CC[C@]12C
inhibition (INH) [1]: Not Active

CCCNCCC[C@](C)(O)[C@H]1CC[C@]2(C)[C@@H]1[C@H](O)C[C@@H]1[C@@]3(C)CC[C@H](O)C(C)(C)[C@@H]3CC[C@]12C
inhibition (INH) [1]: Not Active

CC(C)NCCC[C@](C)(O)[C@H]1CC[C@]2(C)[C@@H]1[C@H](O)C[C@@H]1[C@@]3(C)CC[C@H](O)C(C)(C)[C@@H]3CC[C@]12C
inhibition (INH) [1]: Not Active

CC(C)(C)NCCC[C@](C)(O)[C@H]1CC[C@]2(C)[C@@H]1[C@H](O)C[C@@H]1[C@@]3(C)CC[C@H](O)C(C)(C)[C@@H]3CC[C@]12C
inhibition (INH) [1]: Not Active

CC1(C)[C@@H](O)CC[C@]2(C)[C@H]3C[C@@H](O)[C@@H]4[C@@H]([C@@](C)(O)CCCNC5CC5)CC[C@@]4(C)[C@]3(C)CC[C@@H]12
inhibition (INH) [1]: Not Active

CC1(C)[C@@H](O)CC[C@]2(C)[C@H]3C[C@@H](O)[C@@H]4[C@@H]([C@@](C)(O)CCCNCCCn5ccnc5)CC[C@@]4(C)[C@]3(C)CC[C@@H]12
inhibition (INH) [1]: Not Active

CC1(C)[C@@H](O)CC[C@]2(C)[C@H]3C[C@@H](O)[C@@H]4[C@@H]([C@@](C)(O)CCCNCCN5CCNCC5)CC[C@@]4(C)[C@]3(C)CC[C@@H]12
inhibition (INH) [1]: Not Active

CC1(C)[C@@H](O)CC[C@]2(C)[C@H]3C[C@@H](O)[C@@H]4[C@@H]([C@@](C)(O)CCCNCCCO)CC[C@@]4(C)[C@]3(C)CC[C@@H]12
inhibition (INH) [1]: Not Active

CC(C)=CCC[C@](C)(O)[C@H]1CC[C@]2(C)[C@@H]1[C@H](O)C[C@@H]1[C@@]3(C)CC[C@H](O)C(C)(C)[C@@H]3CC[C@]12C
Activity [2]: Non-toxic
inhibition (INH) [1]: Not Active

COc1ccc(CCN(C)CCC[C@@](C#N)(c2ccc(OC)c(OC)c2)C(C)C)cc1OC
RFU [7]: 35900
RFU [10]: 98700
RFU [11]: 53000
RFU [14]: 46100
